The species named for data set [1] is Rattus norvegicus. Description: Amount of deuterium retained was reported after reincubation followed by normal workup in phenobarbital treated male rats with rac 8-D. Format: ADME, organism-based.
For data set [2], the species on record is Rattus norvegicus. Description: Amount of deuterium retained was reported after normal workup in rats. The data set is classed as ADME, organism-based. The gist of the method: (§1)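 Liver microsomes from male Sprague-Dawley rats (140–160 g), untreated or pretreated with phenobarbital or β-naphthoflavone; protein set to 10 mg/mL. The 1-mL mix held substrate, an NADP+/glucose 6-phosphate/MgCl2 cofactor solution, glucose-6-phosphate dehydrogenase and microsomes in 0.05 M phosphate pH 7.4. It ran 10 min at 37 °C, in duplicate. Hydroxywarfarins were measured by capillary GC-MS, and % deuterium retention was calculated as product over substrate incorporation.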

For data set [3], the species on record is Rattus norvegicus. Description: Compound incubated with microsomal preparations from phenobarbital treated male rats with the substrate rac 8-D and the amount of deuterium retained was reported after normal workup. The data set is classed as ADME. A digest of the protocol: as §1
The species named for data set [4] is Rattus norvegicus. Description: Amount of deuterium retained was reported after reincubation followed by normal workup in phenobarbital treated male rats. Format: ADME, organism-based.
The species named for data set [5] is Rattus norvegicus. Description: Compound incubated with microsomal preparations from beta-naphthoflavone-treated male rats with the substrate rac 7-D and the amount of deuterium retained was reported after reincubation followed by normal workup. The data set is classed as ADME.
Data set [6] is filed under the species Rattus norvegicus. Description: Amount of deuterium retained was reported after normal workup in beta-naphthoflavone-treated male rats with the substrate rac 7-D. The data set is classed as ADME, organism-based. The gist of the method:
as §1

Four compounds from ChEMBL document CHEMBL1123118, “Substrate probes for the mechanism of aromatic hydroxylation catalyzed by cytochrome P-450: selectively deuterated analogues of warfarin” (J Med Chem, 1985) can be followed below.

Each structure is given as a SMILES string.

For `CC(=O)CC(c1ccc(O)cc1)c1c(O)oc2ccccc2c1=O` (centres undefined), the Deuterium retention came to 91% in data set [1]; 84% in data set [2]; 92% in data set [3]; 85% in data set [4]; 83% in data set [5]; 86% in data set [6].
`CC(=O)CC(c1ccccc1)c1c(O)oc2c(O)cccc2c1=O` (centres undefined): the Deuterium retention in data set [1] turned out to be 58%; in data set [2] it was 82%; in data set [3], 58%; in data set [4], 83%; in data set [5] it was 76%; in data set [6] it was 76%.
With `CC(=O)CC(c1ccccc1)c1c(O)oc2cc(O)ccc2c1=O` (centres undefined), the Deuterium retention in data set [1] is 83%; in data set [2], 76%; in data set [3] it was 84%; in data set [4], 76%; in data set [5] it was 50%; in data set [6] it was 52%.
`CC(=O)CC(c1ccccc1)c1c(O)oc2ccc(O)cc2c1=O` (centres undefined): the Deuterium retention in data set [1] worked out at 89%; in data set [2] it was 66%; in data set [3], 90%; in data set [4], 65%; in data set [5] it was 84%; in data set [6], 84%.
